Experimental data published in ChEMBL document CHEMBL1149458, “Synthesis and pharmacological evaluation of second-generation phosphatidic acid derivatives as lysophosphatidic acid receptor ligands” (Bioorg Med Chem Lett, 2006).
Values belong to the compound of their own block, whether it stands above or below them. The source made the active and inactive calls. The rule behind the calls is not given here.

Columns and labels:
[1] = tested on: RH7777 (Rattus norvegicus); test: Ability to evoke intracellular calciums transient in wild-type RH7777 cells
[2] = biological target: T1, Peroxisome proliferator-activated receptor gamma (Homo sapiens) (UniProt P37231); test: Activation of PPARgamma in CV1 cells transfected with PPARgamma and luciferase reporter gene; format: functional, cell-based; settings: CV-1
T1 sequence (whole entry): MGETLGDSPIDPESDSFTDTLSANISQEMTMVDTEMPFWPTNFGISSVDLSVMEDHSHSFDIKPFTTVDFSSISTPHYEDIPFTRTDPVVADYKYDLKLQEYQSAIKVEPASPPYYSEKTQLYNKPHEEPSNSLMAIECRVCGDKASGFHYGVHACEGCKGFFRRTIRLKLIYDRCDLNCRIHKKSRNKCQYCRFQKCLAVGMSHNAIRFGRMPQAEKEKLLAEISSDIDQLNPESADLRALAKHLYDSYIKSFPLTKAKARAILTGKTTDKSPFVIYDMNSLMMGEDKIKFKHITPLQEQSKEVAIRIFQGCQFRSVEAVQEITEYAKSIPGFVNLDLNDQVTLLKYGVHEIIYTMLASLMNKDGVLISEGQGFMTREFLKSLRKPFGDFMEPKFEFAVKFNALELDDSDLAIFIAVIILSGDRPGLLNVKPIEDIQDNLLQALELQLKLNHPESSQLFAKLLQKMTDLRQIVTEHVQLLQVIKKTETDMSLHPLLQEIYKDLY
Procedure, shortened: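 CV1 cells transfected with PPARγ and a PPRE-Acox-Rluc reporter, treated 20 h with vehicle or 10 µM compound in DMSO. Luciferase and β-galactosidase activities measured in cell lysate (mean ± SEM, n = 4). Rosiglitazone used as reference agonist; significance versus vehicle control.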

[3] = biological target: Lysophosphatidic acid receptor 1 (Homo sapiens, UniProt Q92633); test: Activity at LPA1 receptor transfected RH7777 cells; format: cell-based
Procedure, shortened: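 RH7777 cells, which lack endogenous LPA GPCR, were stably transfected with LPA1. Intracellular Ca2+ transients were recorded after applying increasing concentrations of compound to build dose–response relationships, with LPA 18:1 as the reference agonist.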

[4] = biological target: Autotaxin (Homo sapiens, UniProt Q13822); test: Inhibition of recombinant ATX from transfected HEK293 cells; format: cell-based; settings: for inhibition: concentration not given here
Procedure, shortened: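 Recombinant ATX in conditioned medium from transiently transfected HEK293 cells, assayed by hydrolysis of the substrate bis(para-nitrophenyl) phosphate.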

[5] = biological target: Lysophosphatidic acid receptor 2 (Homo sapiens) (UniProt Q9HBW0); test: Activity at LPA2 receptor transfected RH7777 cells; format: cell-based
Procedure, shortened: (§1)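 RH7777 cells, which lack LPA GPCR, stably transfected with the single receptor (LPA2 or LPA3). Intracellular Ca2+ transients recorded after applying increasing compound concentrations, benchmarked against LPA 18:1, to assess agonist and antagonist activity.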

[6] = biological target: T2, Lysophosphatidic acid receptor 3 (Homo sapiens) (UniProt Q9UBY5); test: Activity at LPA3 receptor transfected RH7777 cells; format: cell-based
T2 sequence (whole entry): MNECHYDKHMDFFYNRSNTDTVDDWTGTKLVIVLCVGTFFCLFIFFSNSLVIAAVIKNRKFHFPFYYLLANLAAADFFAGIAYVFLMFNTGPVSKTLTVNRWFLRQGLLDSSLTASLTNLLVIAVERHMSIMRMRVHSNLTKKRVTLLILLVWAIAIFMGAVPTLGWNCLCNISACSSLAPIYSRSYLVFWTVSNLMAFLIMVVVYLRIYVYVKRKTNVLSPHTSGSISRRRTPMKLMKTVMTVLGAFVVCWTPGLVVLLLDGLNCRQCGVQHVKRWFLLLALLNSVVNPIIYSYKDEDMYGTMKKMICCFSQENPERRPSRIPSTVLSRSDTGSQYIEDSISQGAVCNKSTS
Procedure, shortened: as §1

Lysophosphatidic acid receptor 2 (Homo sapiens), sequence (Q9HBW0 whole entry): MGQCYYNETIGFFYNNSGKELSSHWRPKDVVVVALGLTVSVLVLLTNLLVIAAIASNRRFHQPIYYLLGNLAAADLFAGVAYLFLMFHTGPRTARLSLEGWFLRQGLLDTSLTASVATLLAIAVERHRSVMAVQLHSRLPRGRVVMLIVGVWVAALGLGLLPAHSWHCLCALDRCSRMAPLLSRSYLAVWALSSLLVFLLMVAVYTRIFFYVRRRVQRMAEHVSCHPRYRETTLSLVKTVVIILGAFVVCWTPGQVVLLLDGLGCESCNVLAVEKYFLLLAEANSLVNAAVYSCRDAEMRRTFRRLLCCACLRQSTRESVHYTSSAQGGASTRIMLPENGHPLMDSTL
Lysophosphatidic acid receptor 1, sequence (Q92633 whole entry): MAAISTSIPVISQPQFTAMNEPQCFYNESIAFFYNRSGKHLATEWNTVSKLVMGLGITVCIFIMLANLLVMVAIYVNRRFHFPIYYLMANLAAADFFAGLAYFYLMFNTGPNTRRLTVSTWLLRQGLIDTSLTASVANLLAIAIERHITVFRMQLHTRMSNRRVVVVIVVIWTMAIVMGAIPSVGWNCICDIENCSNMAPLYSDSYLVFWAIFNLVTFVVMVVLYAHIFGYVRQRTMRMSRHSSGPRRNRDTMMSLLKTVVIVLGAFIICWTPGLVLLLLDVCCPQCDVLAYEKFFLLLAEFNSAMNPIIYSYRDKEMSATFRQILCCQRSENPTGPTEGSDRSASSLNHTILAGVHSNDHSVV

Activity [2]: Active
Structure (SMILES): CCCCCCCCOC[C@@H](COP(=O)(O)O)OCCCCCCCC
Activity [1]: inactive

Structure (SMILES): CCCCCCCCNC(=O)[C@@H](COP(O)(O)=S)NC(=O)CCCCCCC
Activity [2]: inactive

IC50 [3]: 692 nM
Ki [3]: 407 nM
IC50 [4]: 1640 nM
inhibition [4]: 49.9%
Structure (SMILES): CCCCCCCC(=O)OC[C@H](COP(=O)(O)O)OC(=O)CCCCCCC

Structure (SMILES): CCCCCCCCOC[C@H](COP(O)(O)=S)OCCCCCCCC
Emax [3]: 30%
Emax [5]: 27%
Emax [6]: 109%
Activity [1]: inactive
Activity [2]: Active

Structure (SMILES): CCCCCCCC(=O)OC[C@@H](COP(O)(O)=S)OC(=O)CCCCCCC
Emax [5]: 17%
IC50 [4]: 727 nM
inhibition [4]: 52.3%
Emax [6]: 30%
Activity [2]: inactive

Structure (SMILES): CCCCCCCCOC[C@@H](COP(O)(O)=S)OCCCCCCCC
Activity [1]: inactive
Activity [2]: Active

Activity [2]: inactive
Structure (SMILES): CCCCCCCCNC(=O)[C@@H](COP(=O)(O)O)NC(=O)CCCCCCC

Structure (SMILES): CCCCCCCC(=O)OC[C@H](COP(O)(O)=S)OC(=O)CCCCCCC
Emax [5]: 58%
IC50 [4]: 597 nM
inhibition [4]: 72.5%
Activity [2]: inactive

Emax [3]: 57%
Emax [6]: 109%
Activity [2]: Active
Structure (SMILES): CCCCCCCCOC[C@H](COP(=O)(O)O)OCCCCCCCC
Activity [1]: inactive

Activity [2]: inactive
Structure (SMILES): CCCCCCCC(=O)OC[C@@H](COP(=O)(O)O)OC(=O)CCCCCCC

Structure (SMILES): CCCCCCCCNC(=O)[C@H](COP(O)(O)=S)NC(=O)CCCCCCC
Activity [2]: inactive
